Measured values: paper PMC7856085 (Archives of biochemistry and biophysics, 2020)

Experiments:
[1] = target: GSALDH activity of SmPutA (Sinorhizobium meliloti, UniProt F7X6I3); assay: GSALDH activity measurements; type: biochemical; details: for Ki / α: P5C variable substrate
SmPutA = assay: Fluorescence-based thermal shift assay; type: binding, Sinorhizobium meliloti; details: compound at 62.5 mM; ligand-free SmPutA T1/2 40.2 °C
[2] = system: GSALDH active site of SmPutA; assay: Co-crystallization / electron density in the GSALDH active site; parameters: species or system Sinorhizobium meliloti; details: co-crystallization at 50 mM
How it was run: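 Recombinant SmPutA (expressed in E. coli) at 6 mg/mL in 50 mM Tris pH 8.0, 50 mM NaCl, 5% glycerol, 0.5 mM TCEP. Sitting-drop co-crystallization at 13 °C against 19% PEG-3350, 0.2 M ammonium sulfate, 0.1 M MgCl2, 0.1 M HEPES pH 8.0, 0.1 M sodium formate. Ligand at 50 mM, with or without 10 mM NAD+. Cryoprotected with added 15% PEG-200. Ligand density checked with polder omit maps.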

mammalian GSALDH = details: competitive with P5C; cited from earlier work
[3] = Competitive model, NAD+ fixed at 0.2 mM
[4] = Mixed model, NAD+ fixed at 0.2 mM
[5] = Uncompetitive model, NAD+ fixed at 0.2 mM

Structure (SMILES) | Ki [1, 3] [mM] | Ki [1, 4] [mM] | α [1, 4] | ΔT1/2 (increase of midpoint of stability curve) (SmPutA) [°C] | also measured
O=C(O)[C@H]1C[C@@H](O)CN1 [CHDP, cis-4-hydroxy-D-proline] | 8 | 25 | 0.9 ± 0.5 | 4.0 | –
O=C(O)[C@@H]1C[C@H](O)CN1 [CHLP, cis-4-hydroxy-L-proline] | – | – | – | 2.1 | Binding to GSALDH site (electron density) [2]: does not bind GSALDH; Inhibition of the GSALDH activity of SmPutA ([1]; fit to competitive model, L-P5C variable substrate, NAD+ fixed): does not inhibit
O=C(O)[C@H]1CCCN1 [D-Pro, D-proline] | 1.5 ± 0.5 | – | – | – | Ki [1, 5]: 4.5 ± 0.2 mM
O=C(O)C1CCC=N1 [L-P5C, Δ^1-pyrroline-5-carboxylate] | – | – | – | – | Km ([1]; substrate of GSALDH activity of SmPutA, NAD+ fixed at 0.2 mM): 300 ± 100 µM
O=C(O)[C@@H]1CCCN1 [L-Pro, L-proline] | 11 | – | – | – | Ki (mammalian GSALDH): 3 mM; Ki [1, 5]: 19 mM
O=C(O)[C@H]1C[C@H](O)CN1 [THDP, trans-4-hydroxy-D-proline] | 4.5 ± 0.5 | 10 | 1.6 ± 0.4 | 5.6 | –
O=C(O)[C@@H]1C[C@@H](O)CN1 [THLP, trans-4-hydroxy-L-proline] | 7 | 27 | 0.6 ± 0.1 | 2.9 | –
